Here are results for 8 compounds from ChEMBL document CHEMBL1177852, “Design and preparation of aza-analogues of benzo[c]phenanthridine framework with cytotoxic and antiplasmodial activities” (Eur J Med Chem, 2010).

Structures are written as SMILES.

Assay [1] deals with Plasmodium falciparum. The experiment in a line: Antiplasmodial activity against chloroquine-resistant Plasmodium falciparum FcB1/Columbia after 48 hrs. The assay is classed as functional, organism-based. In short, it runs like this: (§1)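 P. falciparum cultured by Trager–Jensen method with modifications; cultures synchronized by 5% D-sorbitol lysis. Parasites incubated with compound at increasing dilutions for 48 h; growth read out as [3H]hypoxanthine incorporation.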

Assay [2] has as its system Plasmodium falciparum. The experiment in a line: Antiplasmodial activity against chloroquine-sensitive Plasmodium falciparum F32 after 48 hrs. The assay is classed as functional, organism-based. To be noted: F32, 48 h. In short, it runs like this: as §1
In another assay the test system is MCF7. The assay is described as follows: Cytotoxicity against human MCF7 cells after 48 hrs by [3H]hypoxanthine incorporation assay. The assay is classed as functional, cell-based. In short, it runs like this: (§2)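 MCF7 and Vero cells cultured as for P. falciparum, but with 5% fetal calf serum in place of 5% human serum. Drugs added at various concentrations; growth measured by [3H]hypoxanthine incorporation after 48 h incubation.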

In the next assay the test system is Vero. The assay is described as follows: Cytotoxicity against african green monkey Vero cells after 48 hrs by [3H]hypoxanthine incorporation assay. The assay is classed as cell-based. The note with it: Chlorocebus sabaeus. In short, it runs like this: as §2

For the compound `Cn1c(=O)c2ccccc2c2c3ccccc3ncc21`, the IC50 – broadly, the midpoint of a concentration-inhibition curve – in the assay on Plasmodium falciparum [1] stood at 14.8 µM; with Plasmodium falciparum [2] it was 32.7 µM; with MCF7, 30.9 µM; with Vero, 22.3 µM.

As to `Cn1c(=O)c2ccccc2c2ccc3cccnc3c21`, the concentration for half-maximal inhibition (IC50) was found to be 38.2 µM in the assay on Plasmodium falciparum [1], 36.3 µM in the assay on Plasmodium falciparum [2], 16.5 µM in the assay on MCF7 and 3.35 µM in the assay with Vero.

As for `Cn1c(=O)c2ccccc2c2ccc3cnccc3c21`, the half-maximal inhibitory concentration (IC50) with Plasmodium falciparum [1] was 54.8 µM; with Plasmodium falciparum [2], 61 µM; in the assay on MCF7, 11.9 µM; in the assay on Vero it was 2.3 µM.

`Cn1c(=O)c2ccccc2c2nc3ccccc3cc21`: the concentration for half-maximal inhibition (IC50) with Plasmodium falciparum [1] worked out at 181 µM; in the assay on Plasmodium falciparum [2], 355 µM; in the assay with MCF7, 154 µM; in the assay with Vero, 42 µM.

Turning to `Cn1c(=O)c2ccccc2c2ccc3ncccc3c21`, the IC50 came out at 22.3 µM in the assay on Plasmodium falciparum [1], 17.6 µM with Plasmodium falciparum [2], 12.5 µM in the assay with MCF7 and 3.5 µM in the assay with Vero.

With `Cn1c(=O)c2ccccc2c2c3cccnc3ccc21`, the IC50 was 80.7 µM in the assay with Plasmodium falciparum [1], 96.1 µM in the assay with Plasmodium falciparum [2], 11.5 µM in the assay with MCF7 and 1.75 µM with Vero.

As for `Cn1c(=O)c2ccccc2c2cc3ncccc3cc21`, the concentration for half-maximal inhibition (IC50) was determined as 154 µM in the assay with Plasmodium falciparum [1], 123 µM with Plasmodium falciparum [2], 0.6 µM in the assay with MCF7 and 2.85 µM in the assay on Vero.

In the case of `COc1cccc2c1C(=O)c1c(O)c3c(c(O)c1C2=O)C[C@@](O)(C(=O)CO)C[C@@H]3O[C@H]1C[C@H](N)[C@H](O)[C@H](C)O1` [DOXORUBICIN], the IC50 was determined as 0.41 µM in the assay with MCF7 and 7.4 µM in the assay on Vero.
